Apaf-1 inh = human Apaf-1 inhibition; AID 489030; reconstituted apoptosome caspase-3 activity, DEVD-Rh110 fluorescence; O14727; 330,000 compounds, 0.71% hits; inhibition, % at 20 µM; active means inhibition of at least 40% at 20 µM
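detection = Rh110 fluorescence intensity | test system = biochemical Apaf-1 apoptosome reconstitution | also added = cytochrome c and DEVD-Rh110 substrate | schedule = 30 min plus 50 min, RT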
GSTO1 counter = blocks human GSTO1 in RBBP9 counter-screen; inhibition, % at 5.96 µM; AID 1974; 300,000 compounds, 1.1% hits; P78417; recombinant GSTO1, activity-based probe fluorescence polarization;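 active means inhibition above the campaign mean inhibition plus 3 SD, cut at about 35% in these data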
TDP2 absorb = TDP2 (human) inhibition, absorbance primary screen; O95551; recombinant TDP2, T5PNP hydrolysis, p-nitrophenol absorbance 415 nm; inhibition, % at 12.8 µM; 370,000 compounds, 0.34% hits; AID 720702;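 active means inhibition above the mean of all tested compounds plus 3 SD, set per campaign, cut at about 25% in these data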
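test system = human TDP2 enzyme | input = TDP2 enzyme at 120 nM final | medium = 50 mM Tris-HCl pH 7.5 with Mg2+, KCl, DTT, BSA | also added = T5PNP substrate, 5 mM | times = 2 h at 37 °C | technique = epi absorbance | benchmarks = high control without enzyme, low control DMSO plus TDP2 | replication = each compound tested once, singlicate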
TCR-CD3 inh = blocks the human TCR-CD3 interaction; AID 651800; 360,000 compounds, 0.37% hits; TAMRA-labeled TCR probe fluorescence, biochemical; inhibition, % at 9.4 µM;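 further: recombinant mutant TCR 2C K166C tagged with TAMRA read by polarization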
SIAE inh = blocks human sialic acid acetylesterase | 370,000 compounds, 0.69% hits | inhibition, % at 9.66 µM | SIAE FP-Rh probe binding, fluorescence polarization | Q9HAT2;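 active means inhibition above a cutoff: mean of compounds within the control limits plus 3 SD of those, cut at about 17% in these data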
PAD4 inh = PAD4 (human) enzyme inhibition; 330,000 compounds, 0.41% hits; recombinant PAD4, RCA probe fluorescence polarization; Q9UM07; inhibition, % at 6.36 µM; AID 485272;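 active means percent inhibition above a cutoff equal to the mean of all tested compounds plus 3 SD, cut at about 15% in these data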
Apaf-1 inh conf = confirmation of Apaf-1 inhibitors; shares compounds with Apaf-1 inh; reconstituted apoptosome, caspase-3 DEVD-Rh110 fluorescence; inhibition, % at 20 µM; 1,800 compounds, 25% hits; AID 504614;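 active means mean inhibition of at least 40% at 20 µM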
Rh110 quench = counter-screen for Apaf-1 inhibitors: fluorescence interference; shares compounds with Apaf-1 inh; Rh110 fluorescence interference, quenched caspase reaction; activation (fluorescence interference), % at 20 µM; 1,800 tested, under 10 active; AID 504615;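 active means signal rise of 40% or more at 20 µM, treated as a fluorescence artifact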
Apaf1 inh interf = Apaf-1 inhibitor counter-screen fluorescence artifact; IC50, µM; 460 tested, under 10 active; AID 588538; shares compounds with Apaf-1 inh; fluorescence interference counterscreen, Apaf-1 assay format; call rule not given here
BSA probe FL = BSA probe counter-screen for TCR-CD3 inhibitors; shares compounds with TCR-CD3 inh; TAMRA-labeled BSA probe fluorescence counterscreen; inhibition, % at 9.4 µM; 1,200 compounds, 10% hits; AID 652035; in the data active means inhibition above about 23%
TCR-CD3 inh conf = confirmation of human TCR-CD3 interaction inhibitors. shares compounds with TCR-CD3 inh. TAMRA-labeled TCR probe fluorescence binding assay. inhibition, % at 9.4 µM. 1,200 compounds, 48% hits
Large screens that a line does not name were inactive (follow-up assays come after a bar, where shown); ! = repeats disagree. A selection: hits, their analogues and other compounds. The true share with any hit is near 2.4%. Unless noted, no stated cut-off is given here; in the data, active means inhibition above about 19%; inactive means the rest.

CCOC(=O)N1CCN(c2c(N3CCN(C(=O)OCC)CC3)c(=O)c2=O)CC1	none
Cc1nn2c(-c3ccncc3)nnc2c2ccccc12	Apaf-1 inh 74 | Apaf-1 inh conf 86 | Rh110 quench inactive | Apaf1 inh interf inactive
CSc1nc2ccc(S(N)(=O)=O)cc2s1	none
O=C(NCC1CCCO1)c1ccc(NS(=O)(=O)c2ccccc2)cc1 (stereo not given)	none
O=C(NNc1cc(N2CCOCC2)nc(N2CCOCC2)n1)c1ccc([N+](=O)[O-])cc1	Apaf-1 inh 97 (no result: GSTO1 counter, PAD4 inh) | Apaf-1 inh conf 60 | Rh110 quench inactive | Apaf1 inh interf inactive
Cc1ccc(NC(=S)Nc2cccc3ccccc23)cc1	none
O=C(Nc1ccccc1-c1ccccc1)c1cccc(C(F)(F)F)c1	none
COCCn1c(C)cc(C(=O)COC(=O)c2cc3c(s2)CCC3)c1C	none
COc1ccc(-n2nc(C(=O)NCC(=O)NC3CCCC(C)C3C)c3ccccc3c2=O)c(OC)c1 (stereo not given)	Apaf-1 inh 55 | Apaf-1 inh conf 62 | Rh110 quench inactive | Apaf1 inh interf inactive
CSc1cccc(NC(=S)N(CCN(C)C)C(C)c2ccccn2)c1 (stereo not given)	none
COc1cc(/C=c2\s/c(=C(/C#N)C(=O)N3CCCC3)n(-c3ccccc3)c2=O)ccc1O	none
COc1ccc(-c2nc3nc(C)c(Cc4ccccc4)c(=O)n3[nH]2)cc1	Apaf-1 inh 49.5 | Apaf-1 inh conf 46.7 | Rh110 quench inactive
Cc1ccc(N2CCN(S(=O)(=O)c3cccs3)CC2C)cc1 (stereo not given)	Apaf-1 inh 62 | Apaf-1 inh conf inactive | Rh110 quench inactive
C/C(=N\Nc1cccc([N+](=O)[O-])c1)c1ccccc1O	none
CC(C)Oc1ccc(C(=O)NCc2ccco2)cc1	none
CC(C)(C)C(=O)NN=C1CCC(c2ccccc2)CC1 (stereo not given)	none (no result: GSTO1 counter, PAD4 inh)
COc1cccc(CN2CCN(Cc3ccc(C#CC(C)(C)O)s3)CC2CCO)c1 (stereo not given)	none
O=c1[nH]c2cc([N+](=O)[O-])ccc2c2ccccc12	none (no result: Apaf-1 inh, GSTO1 counter, PAD4 inh)
CCCCCc1ccc(OCCC[n+]2ccccc2)c(CCCCC)c1	Apaf-1 inh 66 | Apaf-1 inh conf 40 | Rh110 quench inactive | Apaf1 inh interf inactive
CCC(C)Sc1cccc(-c2nc3cc(C)ccn3c2NC2CCCCC2)c1 (stereo not given)	Apaf-1 inh 41, TCR-CD3 inh 25! (no result: GSTO1 counter) | Apaf-1 inh conf inactive | Rh110 quench inactive | BSA probe FL inactive | TCR-CD3 inh conf inactive
COc1ccc(S(=O)(=O)NCc2ccc3c(c2)cc(C)n3C)cc1	Apaf-1 inh 51, TCR-CD3 inh 35, SIAE inh 18 | Apaf-1 inh conf inactive | Rh110 quench inactive | BSA probe FL 25 | TCR-CD3 inh conf 28
Cc1ccc2c(CC(=O)NNC(=O)c3ccccc3O)coc2c1	TCR-CD3 inh 20 | BSA probe FL inactive | TCR-CD3 inh conf 21
CC1(C)C2([N+](=O)[O-])CN3CC1([N+](=O)[O-])CN(C2)C3c1ccc(O)c(O)c1 (stereo not given)	none
CCOc1cc(/C=C/C(=O)Nc2ccc(C(=O)NCCN(CC)CC)cc2)ccc1OCC(C)C	Apaf-1 inh 47 | Apaf-1 inh conf inactive | Rh110 quench inactive

Screening data (PubChem BioAssay)
